How the values were obtained:
[1] = biological target: Phosphatidylinositol 4,5-bisphosphate 3-kinase catalytic subunit alpha isoform (Homo sapiens, UniProt P42336); experiment: Inhibition of PI3Kalpha (unknown origin) using lipid as substrate incubated for 15 mins followed by substrate addition and measured after 60 mins ADPGloTM reagent based assay
Method in brief: (§1)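 ADP-Glo luminescent readout of ADP formed. Isoforms tested: p110α/p85α, p110β/p85α, p120γ and p110δ/p85α, each in PI3K reaction buffer with lipid substrate. Enzyme preincubated with compound for 15 min at room temperature. ADP-Glo reagent added for 40 min, then detection reagent for 40 min. IC50 from normalized nonlinear dose–response fit.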

MCF7 [2] = experiment: Induction of apoptosis in human MCF7 cells assessed as viable cells at 0.2 uM incubated for 48 hrs by annexin V-FITC and propidium iodide staining based flow cytometry analysis (reference value: 87.7 %); assay type: functional; conditions: read-out: Activity
MCF7 [3] = experiment: Induction of apoptosis in human MCF7 cells assessed as viable cells at 0.8 uM incubated for 48 hrs by annexin V-FITC and propidium iodide staining based flow cytometry analysis (reference value: 87.7 %); assay type: functional; conditions: read-out: Activity
MCF7 [4] = experiment: Inhibition of colony formation in human MCF7 cells at 0.2 to 0.8 uM incubated for 72 hrs by crystal violet staining based assay; assay type: functional, cell-based; conditions: dose microM 0.2-0.8, time 72.0 hrs
Method in brief: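 MCF-7 cells seeded at 3×10³ cells per well in 6-well plates. Exposed to 0, 0.2, 0.4 or 0.8 μM for 72 h, then grown one week in drug-free medium. Colonies stained with crystal violet and photographed.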

MCF7 [5] = experiment: Induction of apoptosis in human MCF7 cells assessed as early apoptotic cells at 0.2 uM incubated for 48 hrs by annexin V-FITC and propidium iodide staining based flow cytometry analysis (reference value: 2.7 %); assay type: functional
MCF7 [6] = experiment: Induction of apoptosis in human MCF7 cells assessed as early apoptotic cells at 0.4 uM incubated for 48 hrs by annexin V-FITC and propidium iodide staining based flow cytometry analysis (reference value: 2.7 %); assay type: functional
[7] = biological target: Epidermal growth factor receptor (Homo sapiens, UniProt P00533); experiment: Inhibition of EGFR (unknown origin) using FAM-labeled peptide as substrate incubated for 10 mins followed by substrate addition and measured after 1 hr by mobility shift assay
Chain of Epidermal growth factor receptor (P00533 whole entry): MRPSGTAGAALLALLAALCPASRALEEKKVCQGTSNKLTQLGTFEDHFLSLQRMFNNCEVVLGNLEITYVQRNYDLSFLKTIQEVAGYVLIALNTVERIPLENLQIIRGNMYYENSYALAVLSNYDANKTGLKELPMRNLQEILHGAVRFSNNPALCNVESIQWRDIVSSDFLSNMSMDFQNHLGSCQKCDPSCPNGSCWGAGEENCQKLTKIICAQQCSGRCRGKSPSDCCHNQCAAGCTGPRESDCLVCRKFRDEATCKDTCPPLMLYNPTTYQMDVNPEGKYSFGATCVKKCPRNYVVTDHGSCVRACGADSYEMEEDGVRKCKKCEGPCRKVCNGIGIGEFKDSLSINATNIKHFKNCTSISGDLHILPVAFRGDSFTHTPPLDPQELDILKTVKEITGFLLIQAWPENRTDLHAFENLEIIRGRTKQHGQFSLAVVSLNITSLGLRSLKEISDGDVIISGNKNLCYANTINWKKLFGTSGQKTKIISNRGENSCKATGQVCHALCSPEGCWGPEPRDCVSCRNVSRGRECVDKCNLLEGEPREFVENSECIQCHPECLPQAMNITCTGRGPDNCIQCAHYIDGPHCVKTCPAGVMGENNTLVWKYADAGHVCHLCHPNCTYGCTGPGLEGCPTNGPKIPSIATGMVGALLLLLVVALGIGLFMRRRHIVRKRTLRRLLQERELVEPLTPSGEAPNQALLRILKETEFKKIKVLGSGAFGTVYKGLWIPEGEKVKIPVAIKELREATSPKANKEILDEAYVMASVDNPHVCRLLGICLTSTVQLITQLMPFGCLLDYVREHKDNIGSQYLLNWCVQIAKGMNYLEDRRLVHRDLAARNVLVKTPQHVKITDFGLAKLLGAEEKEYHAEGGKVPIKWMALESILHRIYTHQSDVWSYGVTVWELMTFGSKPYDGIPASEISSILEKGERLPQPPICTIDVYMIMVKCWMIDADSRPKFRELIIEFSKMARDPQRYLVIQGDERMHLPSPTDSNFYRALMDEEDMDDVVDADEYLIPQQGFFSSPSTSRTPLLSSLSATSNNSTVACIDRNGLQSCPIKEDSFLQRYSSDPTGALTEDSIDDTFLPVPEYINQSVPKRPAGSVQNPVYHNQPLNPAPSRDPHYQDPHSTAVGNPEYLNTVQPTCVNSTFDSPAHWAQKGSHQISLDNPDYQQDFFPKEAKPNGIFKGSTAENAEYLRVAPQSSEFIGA
Method in brief: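 Mobility shift assay in 50 mM HEPES pH 7.5, 10 mM MgCl₂, 2 mM DTT, 0.0015% Brij35. Compound in 10-point DMSO dilution, run in duplicate. Enzyme preincubated with compound 10 min at room temperature. FAM-labeled peptide and ATP then added and reaction run at 28 °C for 1 h. Stopped with EDTA buffer; conversion turned into percent inhibition and fitted to a Hill equation for IC50.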

MCF7 [8] = experiment: Induction of apoptosis in human MCF7 cells assessed as late apoptotic cells at 0.2 uM incubated for 48 hrs by annexin V-FITC and propidium iodide staining based flow cytometry analysis (reference value: 9.2 %); assay type: functional
[9] = biological target: Phosphatidylinositol 4,5-bisphosphate 3-kinase catalytic subunit gamma isoform (Homo sapiens, UniProt P48736); experiment: Inhibition of PI3Kgamma (unknown origin) using lipid as substrate incubated for 15 mins followed by substrate addition and measured after 60 mins ADPGloTM reagent based assay
Chain of Phosphatidylinositol 4,5-bisphosphate 3-kinase catalytic subunit gamma isoform (P48736 whole entry, canonical isoform): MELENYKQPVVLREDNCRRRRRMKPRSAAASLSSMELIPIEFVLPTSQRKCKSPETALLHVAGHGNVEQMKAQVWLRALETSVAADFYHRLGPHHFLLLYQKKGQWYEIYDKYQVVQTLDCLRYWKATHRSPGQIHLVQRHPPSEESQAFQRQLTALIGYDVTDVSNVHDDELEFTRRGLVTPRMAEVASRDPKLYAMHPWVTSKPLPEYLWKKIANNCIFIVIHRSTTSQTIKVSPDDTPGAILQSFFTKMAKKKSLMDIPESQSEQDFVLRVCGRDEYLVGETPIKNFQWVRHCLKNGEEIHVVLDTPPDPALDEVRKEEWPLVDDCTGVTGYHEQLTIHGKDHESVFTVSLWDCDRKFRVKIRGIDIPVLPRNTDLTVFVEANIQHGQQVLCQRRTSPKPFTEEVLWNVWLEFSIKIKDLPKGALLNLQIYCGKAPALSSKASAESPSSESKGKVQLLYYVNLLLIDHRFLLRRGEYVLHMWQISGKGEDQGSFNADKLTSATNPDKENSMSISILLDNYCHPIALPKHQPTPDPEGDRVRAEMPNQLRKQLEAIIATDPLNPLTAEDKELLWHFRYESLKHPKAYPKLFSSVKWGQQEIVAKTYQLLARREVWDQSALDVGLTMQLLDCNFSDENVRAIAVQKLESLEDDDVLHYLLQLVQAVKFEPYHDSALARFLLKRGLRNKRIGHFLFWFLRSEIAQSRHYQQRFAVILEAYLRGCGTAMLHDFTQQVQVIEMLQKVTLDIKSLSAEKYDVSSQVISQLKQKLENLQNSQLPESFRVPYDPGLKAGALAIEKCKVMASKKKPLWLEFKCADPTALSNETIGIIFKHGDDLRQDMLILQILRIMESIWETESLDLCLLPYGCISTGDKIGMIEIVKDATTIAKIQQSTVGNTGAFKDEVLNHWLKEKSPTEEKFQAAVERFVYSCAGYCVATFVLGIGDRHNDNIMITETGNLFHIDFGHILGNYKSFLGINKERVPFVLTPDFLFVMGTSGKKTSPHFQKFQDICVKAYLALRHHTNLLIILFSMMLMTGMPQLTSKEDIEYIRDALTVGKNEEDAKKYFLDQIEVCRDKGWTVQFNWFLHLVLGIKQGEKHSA
Method in brief: as §1, with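 “temperature. Reaction started with 250 μM ATP stock and run 60 min at room temperature.” for “temperature.”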

A549 = experiment: Antiproliferative activity against human A549 cells assessed as reduction in cell viability incubated for 72 hrs by SRB assay; assay type: functional, cell-based; conditions: A549, 72 h
Method in brief: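 Cell lines grown at 37 °C in 5% CO₂: A549 in RPMI1640, MCF-7 in DMEM, each with 10% FBS plus penicillin/streptomycin/amphotericin B. Cells exposed to a range of compound concentrations for 72 h, then TCA-fixed and SRB-stained. Growth inhibition = 100 − 100×(OD sample − OD day 0)/(OD negative control − OD day 0). IC50 from non-linear regression of percent growth against concentration.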

MCF7 [10] = experiment: Induction of apoptosis in human MCF7 cells assessed as late apoptotic cells at 0.8 uM incubated for 48 hrs by annexin V-FITC and propidium iodide staining based flow cytometry analysis (reference value: 9.2 %); assay type: functional

Chain of Phosphatidylinositol 4,5-bisphosphate 3-kinase catalytic subunit alpha isoform (P42336 whole entry, canonical isoform): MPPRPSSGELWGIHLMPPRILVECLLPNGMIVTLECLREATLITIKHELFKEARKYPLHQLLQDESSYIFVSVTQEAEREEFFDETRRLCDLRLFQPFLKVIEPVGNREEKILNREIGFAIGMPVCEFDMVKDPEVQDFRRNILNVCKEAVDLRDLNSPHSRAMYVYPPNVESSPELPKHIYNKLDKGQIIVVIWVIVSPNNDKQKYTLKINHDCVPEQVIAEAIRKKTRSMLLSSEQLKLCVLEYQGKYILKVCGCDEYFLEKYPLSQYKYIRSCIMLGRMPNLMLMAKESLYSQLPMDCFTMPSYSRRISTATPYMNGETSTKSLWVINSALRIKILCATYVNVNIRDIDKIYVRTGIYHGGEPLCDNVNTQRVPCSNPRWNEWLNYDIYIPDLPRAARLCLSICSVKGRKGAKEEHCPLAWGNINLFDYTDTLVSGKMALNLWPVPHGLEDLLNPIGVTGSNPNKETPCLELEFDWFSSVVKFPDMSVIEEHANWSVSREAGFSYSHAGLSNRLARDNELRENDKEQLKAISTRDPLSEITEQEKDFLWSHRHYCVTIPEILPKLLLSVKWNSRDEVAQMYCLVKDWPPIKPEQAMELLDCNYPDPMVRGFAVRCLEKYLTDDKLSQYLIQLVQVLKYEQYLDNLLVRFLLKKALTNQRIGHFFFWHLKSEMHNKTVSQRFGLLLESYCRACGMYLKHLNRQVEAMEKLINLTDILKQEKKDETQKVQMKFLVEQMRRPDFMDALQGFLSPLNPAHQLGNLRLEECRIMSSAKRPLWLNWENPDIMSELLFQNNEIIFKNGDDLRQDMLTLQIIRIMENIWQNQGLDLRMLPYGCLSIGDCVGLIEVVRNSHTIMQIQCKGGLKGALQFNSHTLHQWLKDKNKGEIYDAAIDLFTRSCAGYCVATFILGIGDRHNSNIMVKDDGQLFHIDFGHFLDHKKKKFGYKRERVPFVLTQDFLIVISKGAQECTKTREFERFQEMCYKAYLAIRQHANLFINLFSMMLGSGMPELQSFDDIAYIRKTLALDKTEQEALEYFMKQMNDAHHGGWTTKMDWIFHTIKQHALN

IC50 [1]: 0.2 nM
IC50 [7]: > 10000 nM
IC50 [9]: 0.58 nM
IC50 (A549): 3100 nM
SMILES: COc1ncc(-c2ccc3ncnc(Nc4cnn(CCO)c4)c3c2)cc1NS(=O)(=O)c1ccc(F)cc1F
viability at 0.2 µM (MCF7 [2]): 74.7%
viability at 0.8 µM (MCF7 [3]): 70.3%
inhibition (MCF7 [4]): Dose-dependent effect
Activity (MCF7 [5]): 2.8%
Activity (MCF7 [6]): 3.8%
Activity (MCF7 [8]): 20.6%
Activity (MCF7 [10]): 22.7%
